Each structure is given as a SMILES string.

Experiment [1] is described as follows: The maximal fluorescence quenching was determined using the Grafit program. The procedure, abridged:
(§1)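 Tryptophan fluorescence excited at 295 nm, emission scanned 310–380 nm and integrated after buffer Raman subtraction. Chalcone titrated in successive additions up to 20 µM. Quenching corrected for inner-filter effect using N-acetyltryptophanamide. KD and ΔFmax obtained by curve fitting.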

The nature of experiment [2]: The dissociation constant was measured as binding affinity to P-Glycoprotein C-terminal cytosolic domain using the grafit program. In outline:
as §1

The Kd is the concentration at which binding is half-saturated. Low readings indicate a tighter complex, high ones a looser complex. Turning to `O=C(/C=C/c1ccc(F)cc1)c1c(O)cc(O)cc1O` [4-FLUORO-2',4',6'-TRIHYDROXYCHALCONE], the maximal fluorescence quenching in experiment [1] was 88.1%. In addition, the Kd in experiment [2] is 3600 nM.
Regarding `O=C(/C=C/c1ccccc1)c1c(O)cc(O)cc1O` [2',4',6-TRIHYDROXYCHALCONE], the maximal fluorescence quenching in experiment [1] was 87.8%.
In turn, `O=C(/C=C/c1ccc(O)cc1)c1c(O)cc(O)cc1O` [4,2',4',6'-TETRAHYDROXYCHALCONE] displayed a maximal fluorescence quenching in experiment [1] of 86.8%. The Kd in experiment [2] was determined as 4800 nM.
In the same order, the values of `O=C(/C=C/c1ccc(Br)cc1)c1c(O)cc(O)cc1O` [4-BROMO-2',4',6'-TRIHYDROXYCHALCONE] are 88.7% and 570 nM.
`O=C(/C=C/c1ccc(Cl)cc1)c1c(O)cc(O)cc1O` [4-CHLORO-2',4',6'-TRIHYDROXYCHALCONE] had a maximal fluorescence quenching in experiment [1] of 80.1%. The molecule also came in with a Kd in experiment [2] of 1300 nM.
Molecule `COc1ccc(/C=C/C(=O)c2c(O)cc(O)cc2O)cc1` [4-METHOXYL-2',4',6'-TRIHYDROXYCHALCONE] returned a maximal fluorescence quenching in experiment [1] of 85.5%. The same molecule registered a Kd in experiment [2] of 2300 nM.
The molecule `O=C(/C=C/c1ccc(I)cc1)c1c(O)cc(O)cc1O` had a maximal fluorescence quenching in experiment [1] of 86.6%. For the same molecule, the affinity in experiment [2], expressed as Kd, was 250 nM.
